The RNAGym collection of RNA variant scans (doi:10.1038/nmeth.2970)

B1: NELF-E aptamer (parent)
chain: CCCAACGACUGCCGAGCGAGAUUACGCUUGAGCGCCCCACUGAGGAUGCCCACGGGCGAUUGGGGCACGG

Variants of: B1
Experiment: HiTS-RAP
Conditions: with NELF-E (Drosophila)
Outline: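 Aptamer DNA templates bearing a T7 promoter and a ter site were sequenced on an Illumina GAIIx flowcell. T7 RNA polymerase then transcribed them in situ, and GST-Tus halted transcription over 30 minutes at 37°C. After a 30-minute room-temperature equilibration with NELF-E-mOrange at 0.064 to 1000 nM in HEPES binding buffer, clusters were imaged, using only the first binding curve. Intensities normalised to sequencing intensity were averaged per sequence and fitted with weighted Hill fits to give Kd, retaining only fits whose variance stayed under 1,000,000.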

Going from U10G C38U to U10G C40G, the Kd falls from 9.49 nM to 5.38 nM (1.8-fold). The second binds more tightly here.

First: U10G C40U
Second: U10G C49A
The Kd of the first is 3.2-fold higher: 63.9 nM for the first, 20.2 nM for the second. The second binds more tightly here.

Compared with U10G C49G, U10G C49U is 2.6-fold higher in Kd: 7.15 nM for the first, 18.7 nM for the second.

Compared with U10G C50A, U10G C50G is 2.3-fold lower in Kd: 16.6 nM for the first, 7.26 nM for the second.

U10G C50U and U10G C51A are within 1.5-fold of each other in Kd: 14 nM for the first, 9.77 nM for the second.

Going from U10G C51G to U10G C51U, the Kd rises from 4.43 nM to 6.95 nM (1.6-fold). The first binds more tightly here.

U10G C53A and U10G C53G are within 1.5-fold of each other in Kd: 5.46 nM for the first, 6.55 nM for the second.

Going from U10G C53U to U10G C57A, the Kd rises from 3.77 nM to 11.8 nM (3.1-fold). The first binds more tightly here.

U10G C57G and U10G C57U are within 1.5-fold of each other in Kd: 7.81 nM for the first, 5.61 nM for the second.

U10G C66A and U10G C66G are within 1.5-fold of each other in Kd: 5.44 nM for the first, 4.43 nM for the second.

U10G C66U and U10G G11A are within 1.5-fold of each other in Kd: 4.66 nM for the first, 6.15 nM for the second.

U10G G11C and U10G G11U are within 1.5-fold of each other in Kd: 5.59 nM for the first, 5.48 nM for the second.

U10G G14A and U10G G14C are within 1.5-fold of each other in Kd: 5.01 nM for the first, 6.25 nM for the second.

U10G G14U and U10G G16A are within 1.5-fold of each other in Kd: 5.99 nM for the first, 5.62 nM for the second.

U10G G16C and U10G G16U are within 1.5-fold of each other in Kd: 6.96 nM for the first, 6.08 nM for the second.

U10G G18A and U10G G18U are within 1.5-fold of each other in Kd: 5.37 nM for the first, 5.3 nM for the second.

U10G G20A and U10G G20U are within 1.5-fold of each other in Kd: 5.57 nM for the first, 6.08 nM for the second.

Going from U10G G26A to U10G G26C, the Kd rises from 4.15 nM to 17.4 nM (4.2-fold). The first binds more tightly here.

U10G G26U and U10G G30A are within 1.5-fold of each other in Kd: 5.07 nM for the first, 4.59 nM for the second.

U10G G30C and U10G G30U are within 1.5-fold of each other in Kd: 5.8 nM for the first, 5.29 nM for the second.

U10G G32A and U10G G32C are within 1.5-fold of each other in Kd: 4.44 nM for the first, 4.38 nM for the second.

U10G G32U and U10G G34A are within 1.5-fold of each other in Kd: 5.18 nM for the first, 6.95 nM for the second.

Going from U10G G34C to U10G G34U, the Kd falls from 13.2 nM to 5.54 nM (2.4-fold).

First: U10G G42A
Second: U10G G42U
The Kd of the first is 1.8-fold higher: 42.8 nM for the first, 23.2 nM for the second.

U10G G44A and U10G G44C are within 1.5-fold of each other in Kd: 45.2 nM for the first, 34.8 nM for the second.

Going from U10G G44U to U10G G45A, the Kd rises from 9.69 nM to 68.6 nM (7.1-fold). The first binds more tightly here.

U10G G45U and U10G G48A are within 1.5-fold of each other in Kd: 7.35 nM for the first, 8.83 nM for the second.

Going from U10G G48U to U10G G54A, the Kd rises from 6.92 nM to 12 nM (1.7-fold).

U10G G54U and U10G G55A are within 1.5-fold of each other in Kd: 6.86 nM for the first, 8.64 nM for the second.

U10G G55C and U10G G55U are within 1.5-fold of each other in Kd: 7.54 nM for the first, 6.13 nM for the second.

Compared with U10G G56A, U10G G56C is 2.9-fold higher in Kd: 9.45 nM for the first, 27.1 nM for the second.

Going from U10G G56U to U10G G58U, the Kd rises from 5.31 nM to 8.62 nM (1.6-fold). The first binds more tightly here.

Compared with U10G G62A, U10G G62C is 4-fold higher in Kd: 16.9 nM for the first, 67.3 nM for the second.

First: U10G G62U
Second: U10G G63A
The Kd of the first is 2.4-fold lower: 6.99 nM for the first, 16.5 nM for the second.

Compared with U10G G63C, U10G G63U is 3.9-fold lower in Kd: 43 nM for the first, 10.9 nM for the second. The second binds more tightly here.

U10G G64A and U10G G64C are within 1.5-fold of each other in Kd: 7.4 nM for the first, 6.95 nM for the second.

Compared with U10G G64U, U10G G65A is 1.5-fold lower in Kd: 7.3 nM for the first, 4.82 nM for the second. The second binds more tightly here.

Going from U10G G65C to U10G G65U, the Kd falls from 17 nM to 6.08 nM (2.8-fold). The second binds more tightly here.

U10G U22A and U10G U22C are within 1.5-fold of each other in Kd: 5.58 nM for the first, 4.95 nM for the second.

U10G U22G and U10G U23A are within 1.5-fold of each other in Kd: 4.87 nM for the first, 5.14 nM for the second.

U10G U23C and U10G U23G are within 1.5-fold of each other in Kd: 4.23 nM for the first, 5.1 nM for the second.

Compared with U10G U28A, U10G U28C is 2-fold higher in Kd: 4.53 nM for the first, 8.85 nM for the second.

U10G U28G and U10G U29A are within 1.5-fold of each other in Kd: 6.52 nM for the first, 4.58 nM for the second.

U10G U29C and U10G U29G are within 1.5-fold of each other in Kd: 4.67 nM for the first, 5.05 nM for the second.

U10G U41A and U10G U41C are within 1.5-fold of each other in Kd: 82.6 nM for the first, 76.2 nM for the second.

Compared with U10G U41G, U10G U47A is 2.1-fold higher in Kd: 5.17 nM for the first, 10.8 nM for the second.

U10G U47G and U10G U60A are within 1.5-fold of each other in Kd: 6.24 nM for the first, 8.76 nM for the second.

U10G U60C and U10G U60G are within 1.5-fold of each other in Kd: 8.47 nM for the first, 6.36 nM for the second.

Compared with U10G U61A, U10G U61G is 3.5-fold lower in Kd: 29.9 nM for the first, 8.63 nM for the second.

G11A and G11A A19G are within 1.5-fold of each other in Kd: 5.29 nM for the first, 6.92 nM for the second.

Compared with G11A A24G, G11A A31G is 1.9-fold higher in Kd: 5.78 nM for the first, 10.9 nM for the second. The first binds more tightly here.

First: G11A A39U
Second: G11A A67U
The Kd of the first is 3.5-fold higher: 24.2 nM for the first, 6.87 nM for the second.

G11A C12G and G11A C13G are within 1.5-fold of each other in Kd: 7.18 nM for the first, 6.15 nM for the second.

G11A C13U and G11A C17G are within 1.5-fold of each other in Kd: 5.33 nM for the first, 6.96 nM for the second.

G11A G14A and G11A G14U are within 1.5-fold of each other in Kd: 6.34 nM for the first, 6.48 nM for the second.

G11A G16U and G11A G18A are within 1.5-fold of each other in Kd: 6.64 nM for the first, 7.8 nM for the second.

G11A G20U and G11A U22G are within 1.5-fold of each other in Kd: 8.59 nM for the first, 6.03 nM for the second.

First: G11A U23G
Second: G11A U28C
The Kd of the first is 1.8-fold lower: 5.54 nM for the first, 9.79 nM for the second. The first binds more tightly here.

Compared with G11A U29G, G11A U41A is 12-fold higher in Kd: 6.58 nM for the first, 77 nM for the second.

Compared with G11A U41C, G11A U41G is 14-fold lower in Kd: 83.6 nM for the first, 6.14 nM for the second.

G11C and G11C C12G are within 1.5-fold of each other in Kd: 6.3 nM for the first, 5.71 nM for the second.

G11U and G11U A15G are within 1.5-fold of each other in Kd: 5.7 nM for the first, 6.22 nM for the second.

G11U A15U and G11U A19G are within 1.5-fold of each other in Kd: 7.47 nM for the first, 6.05 nM for the second.

G11U A19U and G11U A21G are within 1.5-fold of each other in Kd: 7.3 nM for the first, 7.69 nM for the second.

G11U A21U and G11U A24G are within 1.5-fold of each other in Kd: 5.9 nM for the first, 5.82 nM for the second.

G11U A24U and G11U A31G are within 1.5-fold of each other in Kd: 5.45 nM for the first, 7.38 nM for the second.

First: G11U A31U
Second: G11U A39G
The Kd of the first is 1.9-fold lower: 6.12 nM for the first, 11.4 nM for the second.

Compared with G11U A39U, G11U A43G is 2.2-fold higher in Kd: 21.3 nM for the first, 45.8 nM for the second. The first binds more tightly here.

Compared with G11U A52G, G11U A52U is 4.3-fold higher in Kd: 3.84 nM for the first, 16.5 nM for the second. The first binds more tightly here.

Compared with G11U A59G, G11U A59U is 2.8-fold higher in Kd: 17.7 nM for the first, 48.9 nM for the second. The first binds more tightly here.

G11U A67G and G11U A67U are within 1.5-fold of each other in Kd: 6.41 nM for the first, 9.06 nM for the second.

G11U C12G and G11U C12U are within 1.5-fold of each other in Kd: 5.8 nM for the first, 4.76 nM for the second.

G11U C13A and G11U C13G are within 1.5-fold of each other in Kd: 6.58 nM for the first, 5.71 nM for the second.

G11U C13U and G11U C17G are within 1.5-fold of each other in Kd: 6.19 nM for the first, 5.84 nM for the second.

G11U C17U and G11U C25G are within 1.5-fold of each other in Kd: 5.76 nM for the first, 4.89 nM for the second.

Compared with G11U C27U, G11U C37U is 1.6-fold higher in Kd: 4.86 nM for the first, 7.71 nM for the second. The first binds more tightly here.

First: G11U C50U
Second: G11U C51U
The Kd of the first is 2.7-fold higher: 17.7 nM for the first, 6.67 nM for the second.

First: G11U C53U
Second: G11U C57U
The Kd of the first is 1.5-fold lower: 3.96 nM for the first, 6.12 nM for the second. The first binds more tightly here.

G11U G14A and G11U G14U are within 1.5-fold of each other in Kd: 6.87 nM for the first, 6.82 nM for the second.

G11U G16A and G11U G16U are within 1.5-fold of each other in Kd: 6.06 nM for the first, 6.7 nM for the second.

G11U G20A and G11U G20U are within 1.5-fold of each other in Kd: 5.7 nM for the first, 7.02 nM for the second.

G11U G26A and G11U G26U are within 1.5-fold of each other in Kd: 5.08 nM for the first, 6.79 nM for the second.

G11U G30A and G11U G32A are within 1.5-fold of each other in Kd: 5.79 nM for the first, 6.15 nM for the second.

With G11U G34A the Kd was 6.7 nM.
